Test results: ChEMBL document CHEMBL6177921, “Enhancing the antimycobacterial efficacy of pyridine-4-carbohydrazide: linkage to additional antimicrobial agents via oxocarboxylic acids” (RSC Med Chem, 2025)
≈ marks a conversion by molar mass, not a printed value.

Columns and labels:
Format in all cases: functional
[1] = test system: Mycobacterium tuberculosis; assay: Antimycobacterial activity against multidrug sensitive Mycobacterium tuberculosis H37Rv CNCTC 331/88 assessed as bacterial growth inhibition incubated for 14 days by two-fold serial dilution method; conditions: H37Rv CNCTC 331/88, 336 h, time 14 day
Mycobacterium kansasii [2] = assay: Antimycobacterial activity against INH/RIF/rifabutin/OFX/EMB Mycobacterium kansasii CNCTC 6509/96 clinical isolate assessed as bacterial growth inhibition incubated for 7 days by two-fold serial dilution method; conditions: CNCTC 6509/96, 168 h, time 7 day
How it was run: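 Šula's liquid semisynthetic medium; M. kansasii clinical isolate 6509/96 used at stock dilution 10−4, final ~1.5 × 10^5 CFU mL−1. Two-fold dilutions ran 1000–1 μM with final DMSO 1.0% (v/v). MIC was read visually as complete growth inhibition after 7, 14 and 21 days.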

Mycobacterium kansasii [3] = assay: Antimycobacterial activity against multi-drug resistant Mycobacterium kansasii CNCTC 6509/96 clinical isolate assessed as bacterial growth inhibition incubated for 14 days by two-fold serial dilution method; conditions: CNCTC 6509/96, 336 h, time 14 day
How it was run: (§1)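 M. kansasii clinical isolate 6509/96 (stock dilution 10−4) in Šula's semisynthetic liquid medium; two-fold serial dilutions 1000 to 1 μM, DMSO final 1.0% v/v; final load 1.5 × 10^5 CFU mL−1; MIC read visually as complete growth inhibition at 7, 14 and 21 days.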

Mycobacterium avium [4] = assay: Antimycobacterial activity against INH/RIF/rifabutin/OFX/EMB resistant Mycobacterium avium CNCTC 330/88 assessed as bacterial growth inhibition incubated for 14 days by two-fold serial dilution method; conditions: CNCTC 330/88, 336 h, time 14 day
How it was run: (§2)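 M. avium CNCTC 330/88 (stock suspension dilution 10−5) grown in Šula's semisynthetic liquid medium; two-fold serial dilutions 1000 to 1 μM from DMSO stocks (final DMSO 1.0% v/v); final load 1.5 × 10^5 CFU mL−1; MIC read visually as lowest concentration giving complete growth inhibition after 14 and 21 days.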

[5] = test system: Mycobacterium tuberculosis; assay: Antimycobacterial activity against Mycobacterium tuberculosis H37Rv CNCTC 331/88 assessed as bacterial growth inhibition incubated for 21 days by two fold serial dilution method; conditions: H37Rv CNCTC 331/88, 504 h, time 21 day
Mycobacterium avium [6] = assay: Antimycobacterial activity against INH/RIF/rifabutin/OFX/EMB resistant Mycobacterium avium CNCTC 330/88 assessed as bacterial growth inhibition incubated for 21 days by two-fold serial dilution method; conditions: CNCTC 330/88, 504 h, time 21 day; how it was run: as §2
Mycobacterium kansasii [7] = assay: Antimycobacterial activity against multi-drug resistant Mycobacterium kansasii clinical isolate CNCTC 6509/96 assessed as bacterial growth inhibition incubated for 21 days by two-fold serial dilution method; conditions: CNCTC 6509/96, 504 h, time 21 day; how it was run: as §1
[8] = test system: Trichophyton interdigitale; assay: Antifungal activity against Trichophyton interdigitale ATCC 9533 measured after 24 to 48 hrs by microdilution broth method; conditions: time 24-48 hrs
Candida tropicalis [9] = assay: Antifungal activity against Candida tropicalis CCM 8264 measured after 24 to 48 hrs by microdilution broth method; conditions: time 24-48 hrs
How it was run: (§3)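 Yeast broth microdilution per EUCAST, slightly modified. Medium was RPMI-1640 with 2% glucose, MOPS-buffered to pH 7.0. Compounds were tested at 0.98–500 μM with final DMSO ≤1.0% (v/v). Inoculum came from 18–24 h cultures, final ~1–5 × 10^5 CFU mL−1. Plates were incubated statically, dark and humidified, at 35 ± 2 °C. MIC was read visually at 24 and 48 h (no visible growth).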

Candida parapsilosis [10] = assay: Antifungal activity against Candida parapsilosis ATCC 22019 measured after 24 to 48 hrs by microdilution broth method; conditions: Lodderomyces parapsilosis, time 24-48 hrs; how it was run: as §3
Lichtheimia corymbifera = assay: Antifungal activity against Lichtheimia corymbifera CCM 8077 measured after 24 to 48 hrs by microdilution broth method; conditions: time 24-48 hrs
How it was run: (§4)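 Filamentous fungi tested by broth microdilution per EUCAST with minor changes. Compounds were tested at 0.98–500 μM with final DMSO ≤1.0% (v/v). Plates were incubated statically, dark and humidified, at 35 ± 2 °C for 24 and 48 h. MIC was the lowest concentration showing no visible growth.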

Candida albicans [11] = assay: Antifungal activity against Candida albicans ATCC 24443 measured after 24 to 48 hrs by microdilution broth method; conditions: time 24-48 hrs; how it was run: as §3
Aspergillus fumigatus = assay: Antifungal activity against Aspergillus fumigatus ATCC 204305 measured after 24 to 48 hrs by microdilution broth method; conditions: time 24-48 hrs; how it was run: as §4
Candida parapsilosis [12] = assay: Antifungal activity against Candida parapsilosis CCM 8260 measured after 24 to 48 hrs by microdilution broth method; conditions: Lodderomyces parapsilosis, time 24-48 hrs; how it was run: as §3
Pichia kudriavzevii [13] = assay: Antifungal activity against Candida krusei ATCC 6258 measured after 24 to 48 hrs by microdilution broth method; conditions: time 24-48 hrs; how it was run: as §3
[14] = test system: Trichophyton interdigitale; assay: Antifungal activity against Trichophyton interdigitale CCM 8377 measured after 24 to 48 hrs by microdilution broth method; conditions: time 24-48 hrs
Pichia kudriavzevii [15] = assay: Antifungal activity against Candida krusei CCM 8271 measured after 24 to 48 hrs by microdilution broth method; conditions: time 24-48 hrs; how it was run: as §3
Candida albicans [16] = assay: Antifungal activity against Candida albicans CCM 8320 measured after 24 to 48 hrs by microdilution broth method; conditions: time 24-48 hrs; how it was run: as §3
Candida tropicalis [17] = assay: Antifungal activity against Candida tropicalis ATCC 750 measured after 24 to 48 hrs by microdilution broth method; conditions: time 24-48 hrs; how it was run: as §3
Aspergillus flavus = assay: Antifungal activity against Aspergillus flavus CCM 8363 measured after 24 to 48 hrs by microdilution broth method; conditions: time 24-48 hrs; how it was run: as §4

SMILES	MIC [1] [µM]	MIC (Mycobacterium kansasii [2]) [µM]	MIC (Mycobacterium kansasii [3]) [µM]	MIC (Mycobacterium avium [4]) [µM]	MIC [5] [µM]	MIC (Mycobacterium avium [6]) [µM]	MIC (Mycobacterium kansasii [7]) [µM]	MIC [8] [µM]	MIC (Candida tropicalis [9]) [µM]	MIC (Candida parapsilosis [10]) [µM]	MIC (Lichtheimia corymbifera) [µM]	MIC (Candida albicans [11]) [µM]	MIC (Aspergillus fumigatus) [µM]	MIC (Candida parapsilosis [12]) [µM]	MIC (Pichia kudriavzevii [13]) [µM]	MIC [14] [µM]	MIC (Pichia kudriavzevii [15]) [µM]	MIC (Candida albicans [16]) [µM]	MIC (Candida tropicalis [17]) [µM]	MIC (Aspergillus flavus) [µM]
O=C(/C=N/NC(=O)c1ccncc1)Nc1ccc(S(=O)(=O)Nc2nccs2)cc1	2 (≈ 0.861 µg/mL)	8 (≈ 3.44 µg/mL)	8 (≈ 3.44 µg/mL)	250 (≈ 108 µg/mL)	4 (≈ 1.72 µg/mL)	500 (≈ 215 µg/mL)	8 (≈ 3.44 µg/mL)	–	–	–	–	–	–	–	–	–	–	–	–	–
Nc1ccc(S(=O)(=O)Nc2ccc(Oc3ccc(Cl)cc3)c(Cl)c2)cc1	125 (≈ 51.2 µg/mL)	125 (≈ 51.2 µg/mL)	125 (≈ 51.2 µg/mL)	125 (≈ 51.2 µg/mL)	125 (≈ 51.2 µg/mL)	125 (≈ 51.2 µg/mL)	125 (≈ 51.2 µg/mL)	–	–	–	–	–	–	–	–	–	–	–	–	–
C/C(=N\NC(=O)c1ccncc1)C(=O)Nc1ccc(S(N)(=O)=O)cc1	2 (≈ 0.723 µg/mL)	32 (≈ 11.6 µg/mL)	64 (≈ 23.1 µg/mL)	≥ 1000	2 (≈ 0.723 µg/mL)	≥ 1000	64 (≈ 23.1 µg/mL)	> 500	> 500	> 500	> 500	> 500	> 500	> 500	> 500	> 500	> 500	> 500	> 500	> 500
C/C(=N\NC(=O)c1ccncc1)C(=O)Nc1ccc(NC(=O)/C(C)=N/NC(=O)c2ccncc2)cc1	64 (≈ 31.1 µg/mL)	250 (≈ 122 µg/mL)	250 (≈ 122 µg/mL)	250 (≈ 122 µg/mL)	64 (≈ 31.1 µg/mL)	250 (≈ 122 µg/mL)	250 (≈ 122 µg/mL)	–	–	–	–	–	–	–	–	–	–	–	–	–
C/C(=N\NC(=O)c1ccncc1)C(=O)Nc1ccc(S(=O)(=O)Nc2nccs2)cc1	1 (≈ 0.444 µg/mL)	16 (≈ 7.11 µg/mL)	16 (≈ 7.11 µg/mL)	≥ 1000	1 (≈ 0.444 µg/mL)	≥ 1000	16 (≈ 7.11 µg/mL)	> 500	> 500	> 500	> 500	> 500	> 500	> 500	> 500	> 500	> 500	> 500	> 500	> 500
Nc1ccc(S(=O)(=O)Nc2ccccc2Oc2ccccc2)cc1	250 (≈ 85.1 µg/mL)	500 (≈ 170 µg/mL)	500 (≈ 170 µg/mL)	500 (≈ 170 µg/mL)	250 (≈ 85.1 µg/mL)	1000 (≈ 340 µg/mL)	500 (≈ 170 µg/mL)	–	–	–	–	–	–	–	–	–	–	–	–	–
C/C(=N\NC(=O)c1ccncc1)C(=O)Nc1ccc(S(=O)(=O)Nc2ncccn2)cc1	2 (≈ 0.879 µg/mL)	32 (≈ 14.1 µg/mL)	64 (≈ 28.1 µg/mL)	1000 (≈ 439 µg/mL)	2 (≈ 0.879 µg/mL)	≥ 1000	64 (≈ 28.1 µg/mL)	> 500	> 500	> 500	> 500	> 500	> 500	> 500	> 500	> 500	> 500	> 500	> 500	> 500
Nc1ccc(S(=O)(=O)Nc2ccc(Sc3ccc([N+](=O)[O-])cc3)cc2)cc1	125 (≈ 50.2 µg/mL)	8 (≈ 3.21 µg/mL)	≥ 1000	≥ 1000	≥ 1000	≥ 1000	≥ 1000	–	–	–	–	–	–	–	–	–	–	–	–	–
O=C(O)/C=N/NC(=O)c1ccncc1	0.25 (≈ 0.0483 µg/mL)	4 (≈ 0.773 µg/mL)	4 (≈ 0.773 µg/mL)	250 (≈ 48.3 µg/mL)	0.5 (≈ 0.0966 µg/mL)	> 250	8 (≈ 1.55 µg/mL)	–	–	–	–	–	–	–	–	–	–	–	–	–
C/C(=N\NC(=O)c1ccncc1)C(=O)Nc1ccc(S(=O)(=O)Nc2nc(C)cc(C)n2)cc1	1 (≈ 0.468 µg/mL)	16 (≈ 7.48 µg/mL)	32 (≈ 15 µg/mL)	500 (≈ 234 µg/mL)	1 (≈ 0.468 µg/mL)	500 (≈ 234 µg/mL)	32 (≈ 15 µg/mL)	> 500	> 500	> 500	> 500	> 500	> 500	> 500	> 500	> 500	> 500	> 500	> 500	> 500
C/C(=N\NC(=O)c1ccncc1)C(=O)O [PYRUVIC ACID ISONIAZID]	1 (≈ 0.207 µg/mL)	8 (≈ 1.66 µg/mL)	16 (≈ 3.32 µg/mL)	500 (≈ 104 µg/mL)	1 (≈ 0.207 µg/mL)	> 1000	16 (≈ 3.32 µg/mL)	–	–	–	–	–	–	–	–	–	–	–	–	–
